Measurements as given in ChEMBL document CHEMBL4480374, “Methoxy substituted 2-benzylidene-1-indanone derivatives as A1 and/or A2A AR antagonists for the potential treatment of neurological conditions” (Medchemcomm, 2019).

Columns and labels:
[1] = target: T1, Adenosine receptor A1 (Rattus norvegicus, UniProt P25099); test: Displacement of [3H]DPCPX from adenosine A1 receptor in rat brain membranes by radioligand competition assay; assay type: cell membranes
T1 sequence (P25099 whole entry): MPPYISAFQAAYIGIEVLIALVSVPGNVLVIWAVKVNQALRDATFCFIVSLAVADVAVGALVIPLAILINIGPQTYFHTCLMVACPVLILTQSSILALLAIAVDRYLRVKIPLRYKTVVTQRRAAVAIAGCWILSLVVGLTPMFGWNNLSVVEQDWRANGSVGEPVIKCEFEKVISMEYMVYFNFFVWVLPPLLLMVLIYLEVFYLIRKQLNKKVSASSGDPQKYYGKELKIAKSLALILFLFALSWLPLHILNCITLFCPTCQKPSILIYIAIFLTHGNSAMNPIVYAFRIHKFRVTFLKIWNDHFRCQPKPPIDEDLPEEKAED

[2] = target: T2, Adenosine receptor A1 (Rattus norvegicus) (UniProt P25099); test: Displacement of [3H]DPCPX from adenosine A1 receptor in rat brain membranes at 100 uM by radioligand competition assay relative to control; assay type: cell membranes
T2 sequence (whole entry): T1 sequence (P25099 whole entry)
Outline: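 Percentage displacement of radioligand recorded at the maximum tested concentration, 100 μM. Nonspecific binding defined with 100 μM CPA.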

[3] = target: T3, Adenosine receptor A2a (Rattus norvegicus, UniProt P30543); test: Displacement of [3H]NECA from adenosine A2A receptor in rat striatal membranes by radioligand competition assay; assay type: cell membranes, Striatum, Membrane
[4] = target: Adenosine receptor A2a (Rattus norvegicus) (UniProt P30543); test: Displacement of [3H]NECA from adenosine A2A receptor in rat striatal membranes at 100 uM by radioligand competition assay relative to control; assay type: cell membranes; conditions: Striatum, Membrane
Outline: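 Rat striatal membranes, [3H]NECA at 4 nM (Kd = 15.3 nM) with CPA added to minimise A1 binding. Percentage radioligand displacement recorded at the highest tested concentration, 100 μM. Nonspecific binding defined with 100 μM CPA.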

[5] = target: T3, Adenosine receptor A2a; test: Antagonist activity at rat adenosine A2A receptor
Outline: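 Competition binding at A2A in rat striatal membranes with [3H]NECA (4 nM; Kd = 15.3 nM), with CPA present to limit [3H]NECA binding to A1. Nonspecific binding defined with 100 μM CPA (final). Ki derived from IC50 of sigmoidal dose-response curves of specific binding vs log concentration. Triplicate incubations, mean ± SEM.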

[6] = target: T1, Adenosine receptor A1; test: Antagonist activity at rat adenosine A1 receptor
[7] = species on record: Rattus norvegicus; test: Selectivity index, ratio of Ki for adenosine A1 receptor in rat brain membranes to Ki for adenosine A2A receptor in rat striatal membranes; assay type: cell membranes
Outline: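 Selectivity index calculated as the ratio A1 Ki / A2A Ki. […] A2A Ki measured by [3H]NECA (4 nM, with CPA) competition in rat striatal membranes. Ki values are triplicate means.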

[8] = target: T1, Adenosine receptor A1; test: Displacement of [3H]DPCPX from adenosine A1 receptor in rat brain membranes in presence of GTP by radioligand competition assay; assay type: cell membranes
[9] = target: T2, Adenosine receptor A1 (Rattus norvegicus); test: Selectivity index, ratio of Ki for adenosine A1 receptor in rat brain membranes in presence of GTP to Ki for adenosine A1 receptor in rat brain membranes in absence of GTP; assay type: cell membranes
Outline: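 Both determined by [3H]DPCPX (0.1 nM) competition in rat whole brain membranes, nonspecific binding by 10 μM unlabelled DPCPX. A shift of about 1 is taken as antagonism.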

T3 sequence (P30543 whole entry): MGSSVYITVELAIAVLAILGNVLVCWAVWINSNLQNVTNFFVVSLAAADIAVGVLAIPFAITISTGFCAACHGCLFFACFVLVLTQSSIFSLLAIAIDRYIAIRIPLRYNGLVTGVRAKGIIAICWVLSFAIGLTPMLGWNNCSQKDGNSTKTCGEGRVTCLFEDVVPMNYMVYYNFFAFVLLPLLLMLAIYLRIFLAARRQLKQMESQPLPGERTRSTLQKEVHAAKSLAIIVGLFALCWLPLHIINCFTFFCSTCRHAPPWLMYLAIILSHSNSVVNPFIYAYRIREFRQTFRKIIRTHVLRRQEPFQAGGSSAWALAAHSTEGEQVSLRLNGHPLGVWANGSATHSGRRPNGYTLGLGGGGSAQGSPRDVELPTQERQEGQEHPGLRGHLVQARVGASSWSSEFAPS
Sequence of Adenosine receptor A2a (Rattus norvegicus) (P30543 whole entry): as above

Compound	Ki [1] [µM]	inhibition [2] [%]	Ki [3] [µM]	inhibition [4] [%]	Ki [5] [µM]	Ki [6] [µM]	Ratio Ki [7]	Ki [8] [µM]	Ratio Ki [9]
O=C1/C(=C/c2ccc(O)c(O)c2)Cc2cc3c(cc21)OCO3	> 100	70	1.07						
O=C1/C(=C/c2ccc(O)cc2)Oc2cc(O)ccc21					> 100				
O=C1/C(=C/c2ccc(O)c(O)c2)Oc2c1ccc(O)c2O					9.35	3.47			
COc1ccc2c(c1)C/C(=C\c1ccc(N(C)C)cc1)C2=O	> 100	64	> 100	47					
CN(C)c1ccc(/C=C2\Cc3ccccc3C2=O)cc1	> 100	51	> 100	65					
COc1cccc2c1CCC2=O	> 100	78	> 100	72					
COc1cc2c(cc1OC)C(=O)/C(=C/c1ccc(O)c(O)c1)C2	4.29		18				0.2		
OC[C@H]1O[C@@H](n2cnc3c(NC4CCCC4)ncnc32)[C@H](O)[C@@H]1O [N6-CYCLOPENTYLADENOSINE]			0.163						
COc1ccc2c(c1)C/C(=C\c1ccc(O)c(O)c1)C2=O	3.28		6.32				0.5		

Further lines, results first:

Ki [1] [µM]	inhibition [2] [%]	Ki [3] [µM]	inhibition [4] [%]	Ki [5] [µM]	Ki [6] [µM]	Ratio Ki [7]	Ki [8] [µM]	Ratio Ki [9]	Compound
> 100	46	> 100	29						COc1cc(OC)c(OC)cc1/C=C1\Cc2c(OC)cccc2C1=O
1.62		5.46							O=C1/C(=C/c2cccc(O)c2)CCc2c(O)cccc21
0.435		0.903				0.5	0.339	0.9	O=C1/C(=C/c2ccc(O)c(O)c2)Cc2c(O)cccc21
> 100	52	> 100	23						COc1cccc2c1C/C(=C\c1ccc(N(C)C)cc1)C2=O
> 100	31	> 100	65						COc1cccc2c1C/C(=C\c1ccc(O)cc1)C2=O
> 100	42	> 100	82						COc1ccc2c(c1)C/C(=C\c1ccccc1)C2=O
0.041		0.097				0.4	0.06	1.46	COc1cccc2c1C/C(=C\c1cccc(O)c1)C2=O
1.65		> 100	62						COc1cccc2c1C/C(=C\c1ccccc1)C2=O
0.042		0.078				0.5			COc1cccc2c1C/C(=C\c1ccc(O)c(O)c1)C2=O
